# Key:
# [1] = test system: Nonstructural protein 5A (Hepatitis C virus), Q5L478 [UNDEFINED MUTATION]; experiment: Inhibition of NS5A L31M/Y93C double mutant in HCV genotype 1a infected in HuH7 replicon cells assessed as decrease in viral replication after 3 days by RT-PCR method; format: cell-based; details: Hepatitis C virus subtype 1a
# [2] = Resistance ratio of EC90 for NS5A L31M/Y93H double mutant in HCV genotype 1b infected in HuH7 replicon cells to EC90 for NS5A in HCV genotype 1a infected in HuH7 replicon cells; format: cell-based
# [3] = Resistance ratio of EC90 for NS5A L31V mutant in HCV genotype 3a infected in HuH7 replicon cells to EC90 for NS5A in HCV genotype 1a infected in HuH7 replicon cells; format: cell-based
# [4] = target: T1, Nonstructural protein 5A (Hepatitis C virus) (UniProt Q5L478); experiment: Inhibition of NS5A A92T mutant in HCV genotype 1b infected in HuH7 replicon cells assessed as decrease in viral replication after 3 days by RT-PCR method; format: cell-based; details: Hepatitis C virus subtype 1b
# T1 sequence (whole entry): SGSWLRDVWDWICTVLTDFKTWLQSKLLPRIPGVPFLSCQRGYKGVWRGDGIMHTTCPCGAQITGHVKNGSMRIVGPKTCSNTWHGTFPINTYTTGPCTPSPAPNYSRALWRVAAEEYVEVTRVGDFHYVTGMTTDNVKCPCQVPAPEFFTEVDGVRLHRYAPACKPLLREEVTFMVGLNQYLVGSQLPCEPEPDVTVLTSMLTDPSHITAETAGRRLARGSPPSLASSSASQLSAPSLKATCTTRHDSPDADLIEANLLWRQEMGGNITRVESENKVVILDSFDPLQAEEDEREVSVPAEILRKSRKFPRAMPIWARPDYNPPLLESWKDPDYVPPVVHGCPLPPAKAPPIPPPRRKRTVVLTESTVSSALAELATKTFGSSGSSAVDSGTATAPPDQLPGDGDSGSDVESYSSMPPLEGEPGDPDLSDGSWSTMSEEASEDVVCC
# [5] = test system: Hepatitis C virus subtype 1a; experiment: Resistance ratio of EC90 for NS5A Y93N mutant in HCV genotype 1a infected in HuH7 replicon cells to EC90 for NS5A in HCV genotype 1a infected in HuH7 replicon cells; format: cell-based
# [6] = Cmax in Wistar Han rat at 300 mg/kg, po by LC/MS method; format: ADME, organism-based; design: dose 300 mg/kg, route oral; details: in vivo
# How it was run: (§1)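 Single rising oral dose study in fed male Wistar Han rats, dosed PO in 10% TWEEN at the indicated doses. Plasma was obtained by centrifuging the blood, and compound levels were determined by LC/MS.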
# [7] = AUC in Beagle dog at 5 mg/kg, po by LC/MS method; format: ADME, organism-based, Canis lupus familiaris; details: in vivo
# How it was run: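 Beagle dogs, two animals per dosing group. Oral dose was given in 10% TWEEN. Blood was collected and spun to plasma, and plasma compound levels were measured by LC/MS.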
# Huh-7 = experiment: Cytotoxicity against human HuH7 cells assessed as effect on GAPDH mRNA levels up to 25 uM; format: cell-based
# How it was run: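 Huh-7 cells were exposed to compound up to a top concentration of 25 µM. Cytotoxicity was monitored as the change in GAPDH mRNA levels.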
# [8] = target: T1, Nonstructural protein 5A (Hepatitis C virus); experiment: Inhibition of NS5A K24R mutant in HCV genotype 1a infected in HuH7 replicon cells assessed as decrease in viral replication after 3 days by RT-PCR method; format: cell-based; details: Hepatitis C virus subtype 1a
# [9] = test system: Hepatitis C virus subtype 1a; experiment: Resistance ratio of EC90 for NS5A L31M/Y93C double mutant in HCV genotype 1a infected in HuH7 replicon cells to EC90 for NS5A in HCV genotype 1a infected in HuH7 replicon cells; format: cell-based
# [10] = test system: Hepatitis C virus subtype 1a; experiment: Resistance ratio of EC90 for NS5A R81S mutant in HCV genotype 1a infected in HuH7 replicon cells to EC90 for NS5A in HCV genotype 1a infected in HuH7 replicon cells; format: cell-based
# [11] = target: T1, Nonstructural protein 5A (Hepatitis C virus); experiment: Inhibition of NS5A in HCV genotype 1a infected in HuH7 replicon cells assessed as decrease in viral replication after 3 days by RT-PCR method; format: cell-based; details: Hepatitis C virus subtype 1a
# [12] = Resistance ratio of EC90 for NS5A L31M mutant in HCV genotype 1b infected in HuH7 replicon cells to EC90 for NS5A in HCV genotype 1a infected in HuH7 replicon cells; format: cell-based
# [13] = Cmax in Wistar Han rat at 10 mg/kg, po by LC/MS method; format: ADME, organism-based; design: dose 10 mg/kg, route oral; details: in vivo
# How it was run: (§2)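 Male Wistar Han rats, two per dosing group, dosed orally at 10 mg/kg in 10% TWEEN. Plasma was separated from collected blood by centrifugation and analysed by LC/MS.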
# [14] = target: T1, Nonstructural protein 5A (Hepatitis C virus); experiment: Inhibition of NS5A M28K mutant in HCV genotype 1a infected in HuH7 replicon cells assessed as decrease in viral replication after 3 days by RT-PCR method; format: cell-based; details: Hepatitis C virus subtype 1a
# [15] = target: T1, Nonstructural protein 5A (Hepatitis C virus); experiment: Inhibition of NS5A L31V mutant in HCV genotype 1a infected in HuH7 replicon cells assessed as decrease in viral replication after 3 days by RT-PCR method; format: cell-based; details: Hepatitis C virus subtype 1a
# [16] = Resistance ratio of EC90 for NS5A M31V mutant in HCV genotype 2b infected in HuH7 replicon cells to EC90 for NS5A in HCV genotype 1a infected in HuH7 replicon cells; format: cell-based
# [17] = Resistance ratio of EC90 for NS3 D168Y mutant in HCV genotype 1b infected in HuH7 replicon cells to EC90 for NS5A in HCV genotype 1a infected in HuH7 replicon cells
# [18] = test system: NS3 (Hepatitis C virus), A3EZJ3 [A156T]; experiment: Inhibition of NS3 A156T mutant in HCV genotype 1b infected in HuH7 replicon cells assessed as decrease in viral replication after 3 days by RT-PCR method; format: cell-based; details: Hepatitis C virus subtype 1b
# [19] = Resistance ratio of EC90 for NS5A A92K mutant in HCV genotype 1b infected in HuH7 replicon cells to EC90 for NS5A in HCV genotype 1a infected in HuH7 replicon cells; format: cell-based
# [20] = Resistance ratio of EC90 for NS5A in HCV genotype 2a infected in HuH7 replicon cells to EC90 for NS5A in HCV genotype 1a infected in HuH7 replicon cells; format: cell-based
# [21] = test system: Nonstructural protein 5A (Hepatitis C virus), Q5L478 [UNDEFINED MUTATION]; experiment: Inhibition of NS5A L31M/Y93H double mutant in HCV genotype 1b infected in HuH7 replicon cells assessed as decrease in viral replication after 3 days by RT-PCR method; format: cell-based; details: Hepatitis C virus subtype 1b
# [22] = Drug level in Wistar Han rat at 10 mg/kg, po measured at 24 hrs by LC/MS method; format: ADME, organism-based; details: in vivo, read-out: Drug uptake; how it was run: as §2
# [23] = AUC in Wistar Han rat at 10 mg/kg, po by LC/MS method; format: ADME, organism-based; details: in vivo; how it was run: as §2
# [24] = Tmax in Wistar Han rat at 300 mg/kg, po by LC/MS method; format: ADME, organism-based; details: in vivo; how it was run: as §1
# [25] = MRT in Wistar Han rat at 100 mg/kg, po by LC/MS method; format: ADME, organism-based; details: in vivo; how it was run: as §1
# [26] = Resistance ratio of EC90 for NS5A Y93H mutant in HCV genotype 3a infected in HuH7 replicon cells to EC90 for NS5A in HCV genotype 1a infected in HuH7 replicon cells; format: cell-based
smiles,measurement,setting,value
COC(=O)N[C@H](C(=O)N1CCC[C@H]1c1ncc(-c2cc(F)c3c(c2)O[C@@H](c2ccc(C4CC4)s2)n2c-3cc3cc(-c4cnc([C@@H]5CCCN5C(=O)[C@@H](NC(=O)OC)[C@@H]5CCOC(C)(C)C5)[nH]4)ccc32)[nH]1)C(C)C,EC90,[1],180 pM
same,Ratio,[2],45
same,Ratio,[3],762
same,EC90,[4],3.9 pM
same,Ratio,[5],16
same,Cmax,[6],1060 nM
same,AUC,[7],4.19 µM·h
same,Activity,Huh-7,Non-Toxic
same,EC90,[8],0.34 pM
same,Ratio,[9],43
same,Ratio,[10],< 1
same,EC90,[11],4.2 pM
same,Ratio,[12],< 1
same,Cmax,[13],150 to 183 nM
same,EC90,[14],420 pM
same,EC90,[15],4.3 pM
same,Ratio,[16],5
same,Ratio,[17],< 1
same,EC90,[18],4 pM
same,Ratio,[19],6
same,Ratio,[20],< 1
same,EC90,[21],190 pM
same,concentration at 24 h,[22],3 to 11 nM
same,AUC,[23],0.95 to 1.65 µM·h
same,Tmax,[24],5 h
same,MRT,[25],12.4 h
same,Ratio,[26],571

# Reference: ChEMBL document CHEMBL4177770, “Discovery of MK-6169, a Potent Pan-Genotype Hepatitis C Virus NS5A Inhibitor with Optimized Activity against Common Resistance-Associated Substitutions” (J Med Chem, 2018)
